# Calls of active or inactive are those of the source. The calls are words filed in the database; no cut-off is given here.
# How the values were obtained:
# Assay type in all cases: functional
# Staphylococcus aureus [1] = assay: Antibacterial activity against methicillin-resistant Staphylococcus aureus ATCC 43300 assessed as inhibition of bacterial growth after 18 hrs by CLSI protocol based broth microdilution assay
# Method in brief: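 Broth microdilution MIC of carbazole alone vs MRSA ATCC 43300, tested up to 200 μM.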
# Staphylococcus aureus [2] = assay: Potentiation of oxacillin induced antibacterial activity against methicillin-resistant Staphylococcus aureus ATCC 43300 assessed as fold change in oxacillin MIC at 10 uM after 18 hrs by CLSI protocol based broth microdilution assay
# Staphylococcus aureus [3] = assay: Potentiation of oxacillin induced antibacterial activity against methicillin-resistant Staphylococcus aureus ATCC 43300 assessed as oxacillin MIC at 10 uM after 18 hrs by CLSI protocol based broth microdilution assay
# Staphylococcus aureus [4] = assay: Potentiation of oxacillin induced antibacterial activity against methicillin-resistant Staphylococcus aureus COL assessed as oxacillin MIC at 10 uM after 18 hrs by CLSI protocol based broth microdilution assay
# Staphylococcus aureus [5] = assay: Potentiation of oxacillin induced antibacterial activity against methicillin-resistant Staphylococcus aureus USA300 assessed as fold change in oxacillin MIC at 10 uM after 18 hrs by CLSI protocol based broth microdilution assay
# Staphylococcus aureus [6] = assay: Potentiation of oxacillin induced antibacterial activity against methicillin-resistant Staphylococcus aureus COL assessed as fold change in oxacillin MIC at 10 uM after 18 hrs by CLSI protocol based broth microdilution assay
# Staphylococcus aureus [7] = assay: Potentiation of oxacillin induced antibacterial activity against methicillin-resistant Staphylococcus aureus USA300 assessed as oxacillin MIC at 10 uM after 18 hrs by CLSI protocol based broth microdilution assay
# Staphylococcus aureus [8] = assay: Potentiation of oxacillin induced antibacterial activity against methicillin-resistant Staphylococcus aureus USA100 assessed as fold change in oxacillin MIC at 10 uM after 18 hrs by CLSI protocol based broth microdilution assay
# Staphylococcus aureus [9] = assay: Potentiation of oxacillin induced antibacterial activity against methicillin-resistant Staphylococcus aureus USA100 assessed as oxacillin MIC at 10 uM after 18 hrs by CLSI protocol based broth microdilution assay
# Staphylococcus aureus [10] = assay: Potentiation of oxacillin induced antibacterial activity against methicillin-resistant Staphylococcus aureus ATCC 43300 assessed as oxacillin MIC at 50 uM after 18 hrs by CLSI protocol based broth microdilution assay
# Staphylococcus aureus [11] = assay: Potentiation of oxacillin induced antibacterial activity against methicillin-resistant Staphylococcus aureus ATCC 43300 assessed as fold change in oxacillin MIC at 50 uM after 18 hrs by CLSI protocol based broth microdilution assay
# Staphylococcus aureus [12] = assay: Potentiation of oxacillin induced antibacterial activity against methicillin-resistant Staphylococcus aureus USA 100 assessed as fold change in oxacillin MIC at 50 uM after 18 hrs by CLSI protocol based broth microdilution assay
# Staphylococcus aureus [13] = assay: Potentiation of oxacillin induced antibacterial activity against methicillin-resistant Staphylococcus aureus COL assessed as fold change in oxacillin MIC at 50 uM after 18 hrs by CLSI protocol based broth microdilution assay
# Staphylococcus aureus [14] = assay: Potentiation of oxacillin induced antibacterial activity against methicillin-resistant Staphylococcus aureus COL assessed as oxacillin MIC at 50 uM after 18 hrs by CLSI protocol based broth microdilution assay
# Staphylococcus aureus [15] = assay: Potentiation of oxacillin induced antibacterial activity against methicillin-resistant Staphylococcus aureus USA300 assessed as fold change in oxacillin MIC at 50 uM after 18 hrs by CLSI protocol based broth microdilution assay
# Staphylococcus aureus [16] = assay: Potentiation of oxacillin induced antibacterial activity against methicillin-resistant Staphylococcus aureus USA100 assessed as oxacillin MIC at 50 uM after 18 hrs by CLSI protocol based broth microdilution assay
# Staphylococcus aureus [17] = assay: Potentiation of oxacillin induced antibacterial activity against methicillin-resistant Staphylococcus aureus USA300 assessed as oxacillin MIC at 50 uM after 18 hrs by CLSI protocol based broth microdilution assay
# Staphylococcus aureus [18] = assay: Antibacterial activity against methicillin-resistant Staphylococcus aureus USA100 assessed as inhibition of bacterial growth after 18 hrs in presence of oxacillin by CLSI protocol based broth microdilution assay
# Staphylococcus aureus [19] = assay: Antibacterial activity against methicillin-resistant Staphylococcus aureus USA300 assessed as inhibition of bacterial growth after 18 hrs in presence of oxacillin by CLSI protocol based broth microdilution assay
# Staphylococcus aureus [20] = assay: Antibacterial activity against methicillin-resistant Staphylococcus aureus COL assessed as inhibition of bacterial growth after 18 hrs in presence of oxacillin by CLSI protocol based broth microdilution assay
# Staphylococcus aureus [21] = assay: Potentiation of oxacillin induced antibacterial activity against methicillin-resistant Staphylococcus aureus ATCC 43300 assessed as oxacillin MIC at 25 uM after 18 hrs by CLSI protocol based broth microdilution assay
# Staphylococcus aureus [22] = assay: Antibacterial activity against methicillin-resistant Staphylococcus aureus USA300 harboring stk1 deletion mutant assessed as inhibition of bacterial growth after 18 hrs in presence of oxacillin by CLSI protocol based broth microdilution assay
# Method in brief: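 USA300 Δstk1 mutant. Oxacillin MIC (µg mL⁻¹) was read with each carbazole held at a fixed 25 or 50 µM, and compared with oxacillin alone in the same strain. Fold change in MIC was taken as alone over cotreated. The parent USA300 and the stk1-complemented (Δ/+stk1) strains were run alongside.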
# Staphylococcus aureus [23] = assay: Antibacterial activity against methicillin-resistant Staphylococcus aureus USA300 harboring stk1 deletion mutant co-transfected with a plasmid bearing stk1 assessed as inhibition of bacterial growth after 18 hrs in presence of oxacillin by CLSI protocol based broth microdilution assay
# Method in brief: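 USA300 Δstk1 strain carrying induced stk1 (Δ/+stk1). […] Fold change in MIC taken relative to oxacillin alone.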
# Staphylococcus aureus [24] = assay: Upregulation of blaZ gene expression in methicillin-resistant Staphylococcus aureus ATCC 43300 by RT-PCR method
# Staphylococcus aureus [25] = assay: Upregulation of blaZ gene expression in methicillin-resistant Staphylococcus aureus USA100 by RT-PCR method
# Staphylococcus aureus [26] = assay: Upregulation of mecA gene expression in methicillin-resistant Staphylococcus aureus ATCC 43300 by RT-PCR method
# Staphylococcus aureus [27] = assay: Upregulation of mecA gene expression in methicillin-resistant Staphylococcus aureus USA100 by RT-PCR method
# Staphylococcus aureus [28] = assay: Upregulation of mecA gene expression in methicillin-resistant Staphylococcus aureus USA300 by RT-PCR method
# Staphylococcus aureus [29] = assay: Upregulation of mecA gene expression in methicillin-resistant Staphylococcus aureus COL by RT-PCR method
Compound,MIC (Staphylococcus aureus [1]),MIC (Staphylococcus aureus [10]),fold change (FC) (Staphylococcus aureus [11]),fold change (FC) (Staphylococcus aureus [12]),fold change (FC) (Staphylococcus aureus [13]),MIC (Staphylococcus aureus [14]),fold change (FC) (Staphylococcus aureus [15]),MIC (Staphylococcus aureus [16]),MIC (Staphylococcus aureus [17]),other results
Clc1ccc2[nH]c3ccc(Cl)cc3c2c1,50 µM,,,,,,,,,fold change (FC) (Staphylococcus aureus [2]): 1; MIC (Staphylococcus aureus [3]): 16 µg/mL; MIC (Staphylococcus aureus [4]): 128 µg/mL; fold change (FC) (Staphylococcus aureus [5]): 2; fold change (FC) (Staphylococcus aureus [6]): 4; MIC (Staphylococcus aureus [7]): 16 µg/mL; fold change (FC) (Staphylococcus aureus [8]): 1; MIC (Staphylococcus aureus [9]): 256 µg/mL
Brc1ccc2c(c1)[nH]c1cc(Br)ccc12,> 200 µM,8 µg/mL,4,4,2,256 µg/mL,4,64 µg/mL,8 µg/mL,
Nc1ccc2[nH]c3ccc(N)cc3c2c1,> 200 µM,32 µg/mL,1,1,1,512 µg/mL,1,256 µg/mL,16 µg/mL,
CC1(C)S[C@@H]2[C@H](NC(=O)[C@H](N)c3ccccc3)C(=O)N2[C@H]1C(=O)O [AMPICILLIN],32 µg/mL,,,,,,,,,MIC (Staphylococcus aureus [18]): 32 µg/mL; MIC (Staphylococcus aureus [19]): 8 µg/mL; MIC (Staphylococcus aureus [20]): 32 µg/mL
COc1cccc(OC)c1C(=O)N[C@@H]1C(=O)N2[C@@H]1SC(C)(C)[C@@H]2C(=O)O [METHICILLIN],4 µg/mL,,,,,,,,,MIC (Staphylococcus aureus [18]): 512 µg/mL; MIC (Staphylococcus aureus [19]): 32 µg/mL; MIC (Staphylococcus aureus [20]): 1020 µg/mL
CC(C(=O)O)c1ccc2c(c1)[nH]c1ccc(Cl)cc12 (stereo not given) [CARPROFEN],100 µM,,,1,1,512 µg/mL,1,256 µg/mL,16 µg/mL,MIC (Staphylococcus aureus [21]): 32 µg/mL
Cc1onc(-c2ccccc2)c1C(=O)N[C@@H]1C(=O)N2[C@@H]1SC(C)(C)[C@@H]2C(=O)O [OXACILLIN],32 µg/mL,,,,,,,,,MIC (Staphylococcus aureus [18]): 256 µg/mL; MIC (Staphylococcus aureus [19]): 32 µg/mL; MIC (Staphylococcus aureus [20]): 512 µg/mL; MIC (Staphylococcus aureus [22]): 0.25 µg/mL; MIC (Staphylococcus aureus [23]): 4 µg/mL; Activity (Staphylococcus aureus [24]): Active; Activity (Staphylococcus aureus [25]): Active; Activity (Staphylococcus aureus [26]): Active; Activity (Staphylococcus aureus [27]): Active; Activity (Staphylococcus aureus [28]): Active; Activity (Staphylococcus aureus [29]): Active
Clc1ccc2c(c1)[nH]c1ccccc12,> 200 µM,16 µg/mL,2,2,2,512 µg/mL,1,128 µg/mL,16 µg/mL,
Oc1cccc2[nH]c3ccccc3c12,> 200 µM,32 µg/mL,1,1,1,512 µg/mL,1,256 µg/mL,32 µg/mL,
c1ccc2c(c1)[nH]c1ccccc12 [CARBAZOLE],> 200 µM,32 µg/mL,1,1,1,512 µg/mL,1,256 µg/mL,32 µg/mL,
CO[C@@]1(NC(=O)Cc2cccs2)C(=O)N2C(C(=O)O)=C(COC(N)=O)CS[C@@H]21 [CEFOXITIN],64 µg/mL,,,,,,,,,MIC (Staphylococcus aureus [18]): 256 µg/mL; MIC (Staphylococcus aureus [19]): 32 µg/mL; MIC (Staphylococcus aureus [20]): 256 µg/mL
Brc1ccc2c(c1)[nH]c1ccccc12,> 200 µM,16 µg/mL,2,2,1,512 µg/mL,1,128 µg/mL,32 µg/mL,
Fc1ccc2[nH]c3ccccc3c2c1,> 200 µM,16 µg/mL,2,2,1,512 µg/mL,1,128 µg/mL,32 µg/mL,
CC(C)(O/N=C(\C(=O)N[C@@H]1C(=O)N2C(C(=O)[O-])=C(C[n+]3ccccc3)CS[C@H]12)c1csc(N)n1)C(=O)O [CEFTAZIDIME],128 µg/mL,,,,,,,,,MIC (Staphylococcus aureus [18]): 1020 µg/mL; MIC (Staphylococcus aureus [19]): 512 µg/mL; MIC (Staphylococcus aureus [20]): 1020 µg/mL
COc1ccc2[nH]c3ccc(OC)cc3c2c1,> 200 µM,64 µg/mL,0.5,1,1,512 µg/mL,>1,256 µg/mL,64 µg/mL,
Brc1ccc2[nH]c3ccccc3c2c1,> 200 µM,32 µg/mL,1,2,1,512 µg/mL,1,128 µg/mL,32 µg/mL,
Ic1ccc2[nH]c3ccccc3c2c1,> 200 µM,16 µg/mL,2,2,1,512 µg/mL,2,128 µg/mL,16 µg/mL,

# Source: ChEMBL document CHEMBL5046302, “Identification and Evaluation of Brominated Carbazoles as a Novel Antibiotic Adjuvant Scaffold in MRSA” (2022)
